Screens: PubChem, The Scripps Research Institute Molecular Screening Center
M5 ag = human M5 muscarinic receptor agonists, primary screen, CHO-K1 cells, Fluo-8 calcium fluorescence; activation, % at 3 µM; 360,000 compounds, 0.19% hits; CHO-K1 hM5 cells; 0% DMSO wells, 100% maximal acetylcholine response; Muscarinic acetylcholine receptor M5 (Homo sapiens), P08912;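 active = activation above the run's mean over test compounds plus 3 SD, cut at about 23% in these data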;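 note: signal is peak over basal fluorescence ratio across the kinetic read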
Target sequence (P08912 whole entry, looked up): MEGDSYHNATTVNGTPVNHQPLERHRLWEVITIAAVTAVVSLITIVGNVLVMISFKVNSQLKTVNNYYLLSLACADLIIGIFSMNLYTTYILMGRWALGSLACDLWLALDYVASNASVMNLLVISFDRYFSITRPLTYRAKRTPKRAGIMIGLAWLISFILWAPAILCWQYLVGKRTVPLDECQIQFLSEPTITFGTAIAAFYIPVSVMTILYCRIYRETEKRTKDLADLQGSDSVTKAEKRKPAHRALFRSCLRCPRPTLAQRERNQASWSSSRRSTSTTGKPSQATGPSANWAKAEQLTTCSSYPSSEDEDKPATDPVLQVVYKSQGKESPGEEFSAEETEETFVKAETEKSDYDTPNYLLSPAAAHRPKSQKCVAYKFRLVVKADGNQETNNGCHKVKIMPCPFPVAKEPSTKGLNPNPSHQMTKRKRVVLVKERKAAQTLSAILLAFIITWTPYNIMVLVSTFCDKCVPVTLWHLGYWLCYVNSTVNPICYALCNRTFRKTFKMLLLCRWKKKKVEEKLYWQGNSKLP
CHRM4 antagonist = human M4 muscarinic receptor antagonists, primary screen, CHO cells, Fluo-8 calcium fluorescence. Muscarinic acetylcholine receptor M4 (Homo sapiens), P08173. CHO-hM4 cells, ACh EC80. inhibition, % at 3 µM. 360,000 compounds, 0.73% hits;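 active = inhibition above its plate's cutoff, the mean inhibition of sample wells plus 3 SD, cut at about 27% in these data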;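 note: 0% = acetylcholine EC80 with DMSO and 100% = DMSO without agonist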
M5 PAM = human M5 muscarinic receptor positive allosteric modulators, primary screen, CHO-K1 cells, Fluo-8 calcium fluorescence | CHO-K1 hM5, ACh EC20 PAM; 0% = ACh EC20, 100% = ACh EC100 | activation, % at 3 µM | 360,000 compounds, 0.3% hits | Muscarinic acetylcholine receptor M5 (Homo sapiens), P08912;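 active = activation above the run cutoff, the mean activation of all test compounds plus 3 SD, cut at about 18% in these data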
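Replicates: One well per compound, no replicates | System: Human M5 receptor in CHO-K1 cells | Benchmarks: Low control EC20 acetylcholine (0%), high control EC100 acetylcholine (100%) | Probe or stimulus: Acetylcholine, EC20 level | Times: Fluo-8 loading 80 min at 37 °C plus 30 min room temperature | Signal: Intracellular calcium via Fluo-8 fluorescence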
CHRM4 PAM = human M4 muscarinic receptor positive allosteric modulators, primary screen, CHO-K1 cells, Fluo-8 calcium fluorescence; Muscarinic acetylcholine receptor M4 (Homo sapiens), P08173; CHO-K1 hM4/Gqi5, ACh EC20; 0% = ACh EC20, 100% = maximal ACh; activation, % at 3 µM; 360,000 compounds, 0.4% hits; AID 624126, 2012;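 active = activation above its plate's cutoff, the mean activation of sample wells plus 3 SD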
CHRM5 antagonist = human M5 muscarinic receptor antagonists, primary screen, CHO cells, Fluo-8 calcium fluorescence; CHO-hM5 cells, ACh EC80; 360,000 compounds, 0.59% hits; AID 624040, 2012; inhibition, % at 3 µM;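 active = inhibition above a per-plate cutoff, the mean of that plate's test compounds plus 3 SD, cut at about 27% in these data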;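 note: 0% = acetylcholine EC80 with DMSO and 100% = DMSO without agonist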
CHRM4 agonist = human M4 muscarinic receptor agonists, primary screen, CHO-K1 cells, Fluo-8 calcium fluorescence | CHO-K1 hM4/Gqi5; vehicle 0%, full acetylcholine response 100% | activation, % at 3 µM | 360,000 compounds, 0.14% hits;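 active = activation above the run mean over all test wells plus 3 SD, cut at about 32% in these data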;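 note: peak over basal fluorescence ratio per well then scaled between controls; 0% = DMSO wells and 100% = acetylcholine at EC100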
An asterisk follows results filed as active. Compounds with a hit are over-represented: about 1.9% of the library has one in this group of screens.

SMILES | M5 ag | CHRM4 antagonist | M5 PAM | CHRM4 PAM | CHRM5 antagonist | CHRM4 agonist
Cc1ccc(SCc2[nH]nc3c2C2(CCSCC2)C(C#N)=C(N)O3)cc1 | 3 | 3 | 4 | -1 | -5 | 4
Cc1ccc(CN2CCNC(=O)C2CC(=O)NCC(F)(F)F)o1 (stereo not drawn) | -4 | -3 | -13 | 12 | 27* | 1
CC(Oc1ccc2c(-c3ccccc3)cc(=O)oc2c1)C(=O)O (stereo not drawn) | -1 | 27* | -5 | -12 | 12 | 0
CN1CCN(CC(O)COC(c2ccccc2)c2ccccc2)CC1 (stereo not drawn) | -6 | 1 | -3 | 0 | 16 | 1
O=C(Nc1nc(-c2ccccc2)c(-c2ccccc2)o1)c1ccc(F)cc1 | -1 | -3 | 34* | 3 | 9 | 2
O=C(Nc1cccc(C(F)(F)F)c1)Nc1ccc(N2CCCC2)c(S(=O)(=O)Nc2ccccc2Cl)c1 | -1 | 26 | -14 | -14 | 28* | 5
CCN1CCN(c2ccc(NC(=O)c3ccc4c(c3)[nH]c(=O)n4Cc3ccc(F)cc3)cc2)CC1 | -4 | 4 | -2 | -3 | 4 | 0
O=C1/C(=C\c2ccccc2)CN(C(=O)CCN2CCCCC2)C/C1=C/c1ccccc1 | -10 | 20 | -3 | -10 | 8 | 4
CCN(C(=O)c1ccc(=O)n(C)n1)c1c(N)n(Cc2ccccc2)c(=O)[nH]c1=O | 3 | -5 | 5 | 5 | 4 | 1
CCN1/C(=C/c2ccc3ccccc3[n+]2CC)C=Cc2ccccc21 | 0 | 45* | -13 | -12 | 29* | 7
Cc1cc(CNC(=O)COc2ccc(C)c(C)c2)c2ccccc2n1 | -7 | -2 | -9 | -15 | 7 | 13
O=C(Cc1ccc(Cl)cc1Cl)Nc1ccncc1Cl | 3 | 3 | -13 | -6 | 30* | 11
NC(=O)c1ccnc2c(O)cccc12 | 1 | 2 | -2 | 9 | -1 | 3
O=C(NNC(=O)c1ccncc1)Nc1cccc([N+](=O)[O-])c1 | -2 | 0 | 1 | -7 | -4 | 1
CN(C(=O)c1ccc(NC(=O)Cc2ccc(NC(=O)C3CCN(C(=O)C4CC4)CC3)cc2)cc1)C1CCCC1 | -1 | -21 | -5 | 20* | -1 | 0
CC(C)c1nnc(NC(=O)CSc2ccccc2)s1 | -6 | -11 | -7 | 11 | -8 | -1
CCN(CC)S(=O)(=O)c1cccc(NC(=O)CNc2cccc(S(=O)(=O)N3CCCC3)c2)c1 | -2 | 12 | -12 | -6 | 38* | 8
CCCCNc1c(-c2ccc(SC(C)CC)c(OC)c2)nc2ccc(C)cn12 (stereo not drawn) | -5 | 55* | -36 | -12 | 37* | 16
O=C(CSCc1c(F)cccc1Cl)NCCSCc1ccco1 | 2 | -8 | 4 | 3 | 16 | 0
CCCCS/C(=C(/C#N)C(N)=O)c1cc2c([nH]1)CCCC2 | -7 | 34* | -16 | -29 | 7 | -2
O=C(O)c1cc(C(=O)O)cc(N2C(=O)CSC2=S)c1 | -6 | 5 | 13 | 17* | -8 | 1
CCCCN1/C(=C/c2ccc3ccccc3[n+]2CC)Sc2ccccc21 | 16 | 21 | -14 | -4 | 39* | 22
O=C(Cn1cc2c(n1)CCCCC2)Nc1c(F)cc(F)cc1Br | 1 | 10 | 8 | 15 | -2 | 2
O=C(N/C(=C/c1ccc(Br)cc1)C(=O)N1CCOCC1)c1ccc(Br)o1 | -1 | 5 | -1 | -8 | 6 | 1
CCN1CCC2(CC1)N=C(c1ccc(F)cc1)C(=S)N2C(=O)c1ccc(C(C)(C)C)cc1 | -8 | 18 | -19 | -10 | 76* | 2
SMILES | M5 ag | CHRM4 antagonist | M5 PAM | CHRM4 PAM | CHRM5 antagonist | CHRM4 agonist
COC(=O)C1=C(C(=O)OC)[C@@H]2Nc3ccccc3[C@@]23C[C@@H](C(=O)OC)N(C(=O)c2cc(C)oc2C)C3=N1 | 6 | -14 | 9 | 8 | -4 | 4
O=c1[nH]c(C2CCN(S(=O)(=O)c3ccc([N+](=O)[O-])cc3)CC2)nc2c1nnn2Cc1ccccc1 | -3 | 7 | 4 | -2 | 6 | 2
CCc1nnc2sc(-c3ccc(NC(=O)CSc4ccc(Cl)cc4)cc3)nn12 | 0 | -5 | 2 | 9 | -1 | 0
CSCc1nnc(NC(=O)c2ccc(S(=O)(=O)N(C)C)cc2)o1 | 0 | 4 | 19* | 14 | 13 | 2
O=C(c1cc(F)ccc1F)C1CCCN(C(=O)CCc2cnccn2)C1 (stereo not drawn) | 0 | -4 | -9 | 0 | -1 | 1
NC(=O)CCCCC(=O)OCCCc1cccs1 | -1 | 6 | -3 | -4 | -1 | 0
Cn1c(SCC(=O)Nc2ccc3c(c2)CCC3)nnc1C1CC1 | -3 | -20 | -6 | 3 | -2 | 3
O=C(NCCN1CCOCC1)c1ccc(Cl)c(S(=O)(=O)NCc2ccccc2)c1 | 1 | -12 | 11 | 22* | 9 | 1
CC1Oc2ccccc2N(CC(=O)N2CCCc3ccccc32)C1=O (stereo not drawn) | -5 | -7 | 4 | 0 | -5 | 3
COc1ccc(NC(=O)NC(C)c2ccc3c(c2)OCO3)c(OC)c1 (stereo not drawn) | -2 | -6 | 15 | 5 | -10 | 1
Oc1c(/C=N/c2ncn[nH]2)ccc2ccccc12 | -2 | 4 | -2 | 9 | 5 | 1
O=S(=O)(Nc1nc2ccccc2nc1NCCO)c1cccc(Cl)c1 | -4 | 29* | -3 | -14 | -4 | -2
CC(Oc1cccc2ccccc12)C(=O)N/N=C/c1cccnc1 (stereo not drawn) | -2 | -2 | -2 | 22* | 1 | 6
COC(=O)[C@]1(C)CCC[C@@]2(C)C3CC[C@]4(OC(C)=O)C[C@@]3(CCC21)CC4=O (stereo partly drawn) | -1 | 5 | -25 | 0 | 15 | 10
CC(C)(C)OC(=O)NCc1ccc(CNC(=O)c2nc[nH]c2C(=O)NCc2ccc(CNC(=O)OC(C)(C)C)cc2)cc1 | 5 | 2 | -10 | -4 | 1 | 8
CCOc1ccc(S(=O)(=O)N2CCCCC2)cc1NC(=O)CCc1ccc(OC)cc1 | 0 | 0 | 9 | 9 | 8 | -1
c1ccc(CN2CCN(C3CCCSc4ccccc43)CC2)cc1 (stereo not drawn) | -19 | 35* | 5 | -13 | -4 | 1
Nc1c(O)cccc1C(=O)O | 1 | -3 | 4 | 4 | -10 | 1
CC[n+]1c(C)sc2c(C)cc(C)cc21 | 14 | 4 | 27* | -3 | -6 | -1
CCc1nc2ccc(C(=O)NCCN3CCCC3)cn2c1N(C)Cc1ccc(OC)cc1 | -3 | 56* | -7 | -15 | -5 | 1
